Test results published in ChEMBL document CHEMBL4270638, “Sulfonyl-containing phenyl-pyrrolyl pentane analogues: Novel non-secosteroidal vitamin D receptor modulators with favorable physicochemical properties, pharmacokinetic properties and anti-tumor activity” (Eur J Med Chem, 2018).
≈ marks a conversion by molar mass, not a printed value. Calls of active or inactive are those of the source. The rule behind the calls is not given here.

What was measured:
[1] = Clearance in Sprague-Dawley rat at 5 mg/kg, iv by HPLC method; format: ADME, organism-based; conditions: in vivo
In short: (§1)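 Male Sprague-Dawley rats, 180–220 g, n = 3 per group. Dosed iv at 5 mg/kg or ip at 20 mg/kg in ethanol/EL/saline (1:1:18). Plasma sampled at 0, 0.083, 0.167, 0.25, 0.5, 1, 2, 4, 8, 12 and 24 h and centrifuged 12000 rpm for 10 min. Plasma drug measured by HPLC; parameters by PK modelling; mean ± SD.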

[2] = test system: Mus musculus; assay: Toxicity in Balb/c nude mouse xenografted with human MCF7 cells assessed as effect on body weight at 10 mg/kg, ip administered three times a week for three weeks starting from day 7 after tumor cell inoculation; format: organism-based; conditions: in vivo
In short: (§2)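 […] BALB/c-nu mice, 10 weeks old. 1×10^7 MCF-7 cells injected into the left fourth mammary fat pad; dosing began at about 50 mm3 tumour volume (day 7), n = 5 per group. Dosed ip at 10 mg/kg in ethanol/EL/saline 1:1:18, three times weekly for three weeks. Tumour volume by calipers = length × width² × 0.5; tumour weight and body weight recorded.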

[3] = Clearance in Sprague-Dawley rat at 20 mg/kg, ip by HPLC method; format: ADME, organism-based; conditions: in vivo; in short: as §1
[4] = test system: MCF7; assay: Antitumor activity against human MCF7 cells xenografted in Balb/c nude mouse assessed as increase in p27 expression at 10 mg/kg, ip administered three times a week for three weeks starting from day 7 after tumor cell inoculation by immunohistochemical analysis; format: functional, organism-based
[5] = Solubility of the compound in water at pH 7.4 by HPLC method; format: physicochemical
In short: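 Aqueous solubility measured at pH 7.4, with samples quantified by HPLC.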

[6] = test system: MCF7; assay: Induction of apoptosis in human MCF7 cells expressing VDR siRNA assessed as necrotic cells at 1 uM after 24 hrs by Annexin-V-FITC/propidium iodide staining based flow cytometry (reference value: 0.15%); format: functional
[7] = Mean residence time in Sprague-Dawley rat at 20 mg/kg, ip by HPLC method; format: ADME, organism-based; conditions: in vivo; in short: as §1
[8] = test system: MCF7; assay: Induction of apoptosis in human MCF7 cells assessed as upregulation of p27 expression at 1 uM after 24 hrs by Western blot analysis; format: functional, cell-based
In short: (§3)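 MCF-7 cells treated at 1 µM for 24 h. Lysates resolved by 10% SDS-PAGE and transferred to PVDF. Probed with rabbit anti-p21, anti-p27 and anti-Bax antibodies, with mouse anti-β-actin as loading control. HRP-conjugated secondary antibodies; bands detected on an infrared scanner.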

[9] = Bioavailability in Sprague-Dawley rat at 20 mg/kg, ip by HPLC method; format: ADME, organism-based; conditions: in vivo; in short: as §1
[10] = test system: MCF7; assay: Induction of apoptosis in human MCF7 cells expressing VDR siRNA assessed as late apoptotic cells at 1 uM after 24 hrs by Annexin-V-FITC/propidium iodide staining based flow cytometry (reference value: 1.01%); format: functional
[11] = molecular target: T1, Vitamin D3 receptor (Homo sapiens, UniProt P11473); assay: Displacement of fluormone VDR red from human full-length VDR after 4 hrs by fluorescence polarization assay
T1 sequence (P11473 whole entry): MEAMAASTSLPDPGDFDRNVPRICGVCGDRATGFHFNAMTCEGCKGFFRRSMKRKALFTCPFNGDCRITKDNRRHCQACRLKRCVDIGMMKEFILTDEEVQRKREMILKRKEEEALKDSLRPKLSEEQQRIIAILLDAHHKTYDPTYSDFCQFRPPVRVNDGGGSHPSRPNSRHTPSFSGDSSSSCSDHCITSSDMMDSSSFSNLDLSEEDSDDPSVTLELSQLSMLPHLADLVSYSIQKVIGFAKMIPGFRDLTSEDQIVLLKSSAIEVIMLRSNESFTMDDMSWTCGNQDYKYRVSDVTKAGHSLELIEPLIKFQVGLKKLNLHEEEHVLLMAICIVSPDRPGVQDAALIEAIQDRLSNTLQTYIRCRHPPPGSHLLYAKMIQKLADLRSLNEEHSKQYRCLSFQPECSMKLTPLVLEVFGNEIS

[12] = test system: MCF7; assay: Induction of apoptosis in human MCF7 cells assessed as upregulation of Bax expression at 1 uM after 24 hrs by Western blot analysis; format: functional, cell-based; in short: as §3
[13] = test system: MCF7; assay: Cell cycle arrest in human MCF7 cells expressing VDR siRNA assessed as accumulation at S phase at 1 uM after 24 hrs by propidium iodide staining based flow cytometry (reference value: 32%); format: functional
[14] = Half life in rat liver microsomes in presence of NADPH by HPLC method; format: ADME, microsome
In short: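 Compounds incubated with rat liver microsomes plus NADPH. Remaining compound quantified by HPLC at 0, 5, 10, 20, 30, 45, 60 and 90 min, and half-life calculated.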

[15] = Half life in Sprague-Dawley rat at 5 mg/kg, iv by HPLC method; format: ADME, organism-based; conditions: in vivo; in short: as §1
[16] = test system: MCF7; assay: Induction of apoptosis in human MCF7 cells expressing VDR siRNA assessed as live cells at 1 uM after 24 hrs by Annexin-V-FITC/propidium iodide staining based flow cytometry (reference value: 98.35%); format: functional
[17] = AUC in Sprague-Dawley rat at 20 mg/kg, ip by HPLC method; format: ADME, organism-based; conditions: in vivo; in short: as §1
[18] = test system: MCF7; assay: Induction of apoptosis in human MCF7 cells expressing scrambled siRNA assessed as early apoptotic cells at 1 uM after 24 hrs by Annexin-V-FITC/propidium iodide staining based flow cytometry (reference value: 0.93%); format: functional
[19] = test system: MCF7; assay: Antiproliferative activity against human MCF7 cells after 24 hrs by MTT assay; format: functional, cell-based; conditions: MCF7, 24 h
[20] = test system: MCF7; assay: Induction of apoptosis in human MCF7 cells expressing scrambled siRNA assessed as necrotic cells at 1 uM after 24 hrs by Annexin-V-FITC/propidium iodide staining based flow cytometry (reference value: 0.16%); format: functional
[21] = test system: MCF7; assay: Cell cycle arrest in human MCF7 cells expressing scrambled siRNA assessed as accumulation at S phase at 1 uM after 24 hrs by propidium iodide staining based flow cytometry (reference value: 29.79%); format: functional
[22] = test system: MCF7; assay: Cell cycle arrest in human MCF7 cells expressing VDR siRNA assessed as accumulation at G2/M phase at 1 uM after 24 hrs by propidium iodide staining based flow cytometry (reference value: 17.57%); format: functional
[23] = Mean residence time in Sprague-Dawley rat at 5 mg/kg, iv by HPLC method; format: ADME, organism-based; conditions: in vivo; in short: as §1
[24] = test system: MCF7; assay: Induction of apoptosis in human MCF7 cells assessed as upregulation of p21 expression at 1 uM after 24 hrs by Western blot analysis; format: functional, cell-based; in short: as §3
[25] = test system: Mus musculus; assay: Hypercalcemic effect in Balb/c nude mouse xenografted with human MCF7 cells assessed as effect on serum calcium level at 10 mg/kg, ip administered three times a week for three weeks starting from day 7 after tumor cell inoculation measured on day 27 (reference value: 0.6 umol/ml); format: ADME, organism-based; conditions: in vivo
[26] = AUC in Sprague-Dawley rat at 5 mg/kg, iv by HPLC method; format: ADME, organism-based; conditions: in vivo; in short: as §1
[27] = test system: MCF7; assay: Induction of apoptosis in human MCF7 cells expressing VDR siRNA assessed as early apoptotic cells at 1 uM after 24 hrs by Annexin-V-FITC/propidium iodide staining based flow cytometry (reference value: 0.49%); format: functional
[28] = test system: MCF7; assay: Antitumor activity against human MCF7 cells xenografted in Balb/c nude mouse assessed as reduction in tumor growth at 10 mg/kg, ip administered three times a week for three weeks starting from day 7 after tumor cell inoculation; format: functional, organism-based; in short: as §2

CCN(CC)CCNC(=O)c1cc(C(CC)(CC)c2ccc(OCS(=O)(=O)c3ccccc3)c(C)c2)cn1CC
clearance [1]: 11.2 mL/min | Activity [2]: Non-Toxic | CL/F [3]: 27.7 mL/min | Activity [4]: Active | solubility [5]: 85.3 µg/mL (≈ 150 µM) | Activity [6]: 0.25% | MRT [7]: 11.9 h | Activity [8]: Active | bioavailability [9]: 40.3% | Activity [10]: 1.57% | IC50 [11]: 125 nM | Activity [12]: Active | Activity [13]: 26.36% | half-life [14]: 0.987 h | half-life [15]: 6.6 h | Activity [16]: 97.48% | AUC [17]: 12000 ng·h/mL | Activity [18]: 1.21% | IC50 [19]: 2030 nM | Activity [20]: 0.46% | Activity [21]: 29.66% | Activity [22]: 19.02% | MRT [23]: 9.72 h | Activity [24]: Active | Activity [25]: Non-Toxic | AUC [26]: 7470 ng·h/mL | Activity [27]: 0.7% | Activity [28]: Active

CCN(CC)CCNC(=O)c1ccc(C(CC)(CC)c2ccc(OCSC)c(C)c2)n1CC
clearance [1]: 7 mL/min | Activity [2]: Non-Toxic | CL/F [3]: 16.5 mL/min | Activity [4]: Active | solubility [5]: 74.6 µg/mL (≈ 157 µM) | Activity [6]: 0.51% | MRT [7]: 15.7 h | Activity [8]: Active | bioavailability [9]: 43.2% | Activity [10]: 1.67% | IC50 [11]: 89.1 nM | Activity [12]: Active | Activity [13]: 32.42% | half-life [14]: 0.954 h | half-life [15]: 4.72 h | Activity [16]: 97.35% | AUC [17]: 20400 ng·h/mL | Activity [18]: 1.31% | IC50 [19]: 5160 nM | Activity [20]: 0.34% | Activity [21]: 27.95% | Activity [22]: 16.01% | MRT [23]: 8.08 h | Activity [24]: Active | Activity [25]: Non-Toxic | AUC [26]: 11800 ng·h/mL | Activity [27]: 0.47% | Activity [28]: Active
